Columns and labels:
Neoplastic cell line [1] = test: Cytotoxic activity against KB cells.; assay type: cell-based; conditions: Homo sapiens
In short: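 KB cells (human oral epidermoid carcinoma) grown in MEM(H) with 5% FBS. Compound effect on incorporation of radiolabelled precursors into DNA, RNA and protein was measured. IC50s came from linear regression of percent inhibition against log concentration, and the three IC50s were averaged.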

L1210 [2] = test: In vitro inhibition of L1210 cell growth to half of the control rate; assay type: functional, cell-based; conditions: Mus musculus
In short: (§1)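 Murine L1210 leukemia cells in static suspension culture in Fischer's medium with compound for 4 days. Growth rate is the ratio of control to treated population doubling time; where the rate changed, the final rate was used. IC50 is the concentration giving 50% of control growth rate; single-concentration value at 100 μM.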

L1210 [3] = test: In vitro inhibition of L1210 cell growth.; assay type: functional, Mus musculus; design: concentration or dose not given beside the values; in short: as §1
Human betaherpesvirus 5 = test: Inhibition of human cytomegalovirus (HCMV) in plaque reduction assay; assay type: functional, organism-based
In short: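 HCMV Towne strain (plaque-purified P0) plaque reduction in HFF monolayers in MEM(E) with 10% FBS. Inoculum held about 50 PFU, with compound dissolved in the overlay medium. IC50 came from linear regression of percent inhibition against log concentration, with ganciclovir or acyclovir positive controls in every set; two to five experiments.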

Human alphaherpesvirus 1 [4] = test: Inhibition of herpes simplex virus (HSV-1) in plaque reduction assay; assay type: functional, organism-based
In short: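 HSV-1 S-148 strain plaque reduction in BSC-1 monkey kidney monolayers, with about 100 PFU inoculum and compound dissolved in the overlay medium. IC50 came from linear regression of percent inhibition against log concentration, with a positive control in each set.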

[5] = Cytotoxic activity against BSC cells; assay type: cell-based; conditions: Cercopithecidae
In short: (§2)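 Cytotoxicity was scored visually in uninfected HFF or BSC-1 monolayers within the plaque-reduction assays. Drug-induced cytopathology was read at 35- and 60-fold magnification on a 0 to 4+ scale on the day plaques were stained and counted.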

[6] = Cytotoxic activity against HFF cells.; assay type: cell-based; conditions: Homo sapiens; in short: as §2
Human alphaherpesvirus 1 [7] = test: Inhibition of herpes simplex virus (HSV-1) in yield reduction assay; assay type: functional, organism-based
Mus musculus [8] = test: Compound was evaluated for 15 mice treated ip twice daily for 5 days at a dose of 5.6 mg/kg at 24 hr followed (MCMV) virus inoculation; assay type: functional; conditions: route intraperitoneal
In short: (§3)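 Three-week-old female Swiss Webster mice inoculated ip with 2×10^5 PFU MCMV Smith strain. Groups of 15 dosed ip twice daily for 5 days, starting 6, 24 or 48 h post-inoculation. Held 21 days with daily mortality checks. Final mortality and mean day of death (dying animals) computed. Mortality versus placebo by Fisher Exact Test, MDD by Mann–Whitney U-rank test.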

Mus musculus [9] = test: Compound was evaluated for mean day of death at 1.9 mg/kg at 24 h; assay type: functional; in short: as §3
Mus musculus [10] = test: Compound was evaluated for 15 mice treated ip twice daily for 5 days at a dose of 1.9 mg/kg at 24 hr followed (MCMV) virus inoculation; assay type: functional; conditions: route intraperitoneal; in short: as §3
Mus musculus [11] = test: Compound was evaluated for percent mortality of mice inoculated with murine cytomegalovirus at a concentration of 0.6 mg/kg at 6 h; assay type: organism-based; design: dose 0.6 mg/kg; conditions: in vivo; in short: as §3
Mus musculus [12] = test: Compound was evaluated for 15 mice treated ip twice daily for 5 days at a dose of 1.9 mg/kg at 48 hr followed (MCMV) virus inoculation; assay type: functional; conditions: route intraperitoneal; in short: as §3
Mus musculus [13] = test: Compound was evaluated for mean day of death at 5.6 mg/kg at 6 h; assay type: functional; in short: as §3
Mus musculus [14] = test: Compound was evaluated for percent mortality of mice inoculated with murine cytomegalovirus at a concentration of 1.9 mg/kg at 6 h; assay type: organism-based; design: dose 1.9 mg/kg; conditions: in vivo; in short: as §3
Mus musculus [15] = test: Compound was evaluated for mean day of death at 5.6 mg/kg at 24 h; assay type: functional; in short: as §3
Mus musculus [16] = test: Compound was evaluated for percent mortality of mice inoculated with murine cytomegalovirus at a concentration of 16.7 mg/kg at 48 h; assay type: organism-based; design: dose 16.7 mg/kg; conditions: in vivo; in short: as §3
Mus musculus [17] = test: Compound was evaluated for mean day of death at 1.9 mg/kg at 48 h; assay type: functional; in short: as §3
Mus musculus [18] = test: Compound was evaluated for mean day of death at 16.7 mg/kg at 48 h; assay type: functional; in short: as §3
Mus musculus [19] = test: Compound was evaluated for 15 mice treated ip twice daily for 5 days at a dose of 0.6 mg/kg at 24 h followed (MCMV) virus inoculation; assay type: functional; conditions: route intraperitoneal; in short: as §3
Mus musculus [20] = test: Compound was evaluated for mean day of death at 0.6 mg/kg at 6 h; assay type: functional; in short: as §3
Mus musculus [21] = test: Compound was evaluated for mean day of death at 5.6 mg/kg at 48 h; assay type: functional; in short: as §3
Mus musculus [22] = test: Compound was evaluated for percent mortality of mice inoculated with murine cytomegalovirus at a concentration of 16.7 mg/kg at 6 h; assay type: organism-based; design: dose 16.7 mg/kg; conditions: in vivo; in short: as §3
Mus musculus [23] = test: Compound was evaluated for mean day of death at 0.6 mg/kg at 24 h; assay type: functional; in short: as §3
Mus musculus [24] = test: Compound was evaluated for mean day of death at 1.9 mg/kg at 6 h; assay type: functional; in short: as §3
Mus musculus [25] = test: Compound was evaluated for percent mortality of mice inoculated with murine cytomegalovirus at a concentration of 5.6 mg/kg at 24 h; assay type: ADME, organism-based; design: dose 5.6 mg/kg; conditions: in vivo
In short: (§4)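 Three-week-old female Swiss Webster mice infected ip with 2×10^5 PFU MCMV Smith strain; groups of 15 given drug ip twice daily for 5 days, starting 6, 24 or 48 h after inoculation. Toxicity controls received drug without virus. Mortality followed daily for 21 days; final mortality compared with placebo by Fisher Exact Test.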

Mus musculus [26] = test: Compound was evaluated for 15 mice treated ip twice daily for 5 days at a dose of 1.9 mg/kg at 6 hr followed (MCMV) virus inoculation; assay type: functional; conditions: route intraperitoneal; in short: as §3
Neoplastic cell line [27] = test: Compound was evaluated for cytotoxic activity against KB cells; assay type: cell-based; conditions: Homo sapiens
In short: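 KB cells grown in MEM(H) + 5% FBS. Compound effects measured on radiolabelled precursor incorporation into DNA, RNA and protein. IC50s from linear regression of percent inhibition vs log concentration. The three IC50s were averaged, with 2–5 experiments averaged. Runs rejected if the acyclovir/ganciclovir control deviated >1.5 SD from its mean.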

Mus musculus [28] = test: Compound was evaluated for 15 mice treated ip twice daily for 5 days at a dose of 16.7 mg/kg at 48 hr followed (MCMV) virus inoculation; assay type: functional; conditions: route intraperitoneal; in short: as §3
[29] = Compound was evaluated for cytotoxic activity against BSC cells; assay type: cell-based; conditions: Cercopithecidae
In short: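 Visual cytotoxicity in uninfected areas of plaque-reduction cultures. HFF cells grown in MEM(E) + 10% FBS for HCMV (Towne) assays; BSC-1 cells for HSV-1 (S-148) assays. Drug in overlay medium. Cytopathology scored 0 to 4+ at 35- and 60-fold magnification on the staining day.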

Mus musculus [30] = test: Compound was evaluated for 15 mice treated ip twice daily for 5 days at a dose of 0.6 mg/kg at 6 hr followed (MCMV) virus inoculation; assay type: functional; conditions: route intraperitoneal; in short: as §3
Mus musculus [31] = test: Compound was evaluated for percent mortality of mice inoculated with murine cytomegalovirus at a concentration of 0.6 mg/kg at 24 h; assay type: organism-based; design: dose 0.6 mg/kg; conditions: in vivo; in short: as §3
Mus musculus [32] = test: Compound was evaluated for mean day of death at 16.7 mg/kg at 6 h; assay type: functional; in short: as §3
Mus musculus [33] = test: Compound was evaluated for mean day of death at 0.6 mg/kg at 48 h; assay type: functional; in short: as §3
Mus musculus [34] = test: Compound was evaluated for percent mortality of mice inoculated with murine cytomegalovirus at a concentration of 5.6 mg/kg at 48 h; assay type: ADME, organism-based; design: dose 5.6 mg/kg; conditions: in vivo; in short: as §4
Mus musculus [35] = test: Compound was evaluated for 15 mice treated ip twice daily for 5 days at a dose of 5.6 mg/kg at 6 hr followed (MCMV) virus inoculation; assay type: functional; conditions: route intraperitoneal; in short: as §3
Mus musculus [36] = test: Compound was evaluated for percent mortality of mice inoculated with murine cytomegalovirus at a concentration of 0.6 mg/kg at 48 h; assay type: organism-based; design: dose 0.6 mg/kg; conditions: in vivo; in short: as §3
Mus musculus [37] = test: Compound was evaluated for 15 mice treated ip twice daily for 5 days at a dose of 16.7 mg/kg at 24 hr followed (MCMV) virus inoculation; assay type: functional; conditions: route intraperitoneal; in short: as §3
Mus musculus [38] = test: Compound was evaluated for 15 mice treated ip twice daily for 5 days at a dose of 16.7 mg/kg at 6 hr followed (MCMV) virus inoculation; assay type: functional; conditions: route intraperitoneal; in short: as §3
Mus musculus [39] = test: Compound was evaluated for percent mortality of mice inoculated with murine cytomegalovirus at a concentration of 1.9 mg/kg at 24 h; assay type: organism-based; design: dose 1.9 mg/kg; conditions: in vivo; in short: as §3
Mus musculus [40] = test: Compound was evaluated for 15 mice treated ip twice daily for 5 days at a dose of 0.6 mg/kg at 48 h followed (MCMV) virus inoculation; assay type: functional; conditions: route intraperitoneal; in short: as §3
Mus musculus [41] = test: Compound was evaluated for percent mortality of mice inoculated with murine cytomegalovirus at a concentration of 16.7 mg/kg at 24 h; assay type: organism-based; design: dose 16.7 mg/kg; conditions: in vivo; in short: as §3
Mus musculus [42] = test: Compound was evaluated for 15 mice treated ip twice daily for 5 days at a dose of 5.6 mg/kg at 48 hr followed (MCMV) virus inoculation; assay type: functional; conditions: route intraperitoneal; in short: as §3
Mus musculus [43] = test: Compound was evaluated for mean day of death at 16.7 mg/kg at 24 h; assay type: functional; in short: as §3
Mus musculus [44] = test: Compound was evaluated for percent mortality of mice inoculated with murine cytomegalovirus at a concentration of 5.6 mg/kg at 6 h; assay type: ADME, organism-based; design: dose 5.6 mg/kg; conditions: in vivo; in short: as §4
Mus musculus [45] = test: Compound was evaluated for percent mortality of mice inoculated with murine cytomegalovirus at a concentration of 1.9 mg/kg at 48 h; assay type: organism-based; design: dose 1.9 mg/kg; conditions: in vivo; in short: as §3

Nc1ncnc2c1c(Br)cn2[C@@H]1O[C@H](CO)[C@@H](O)[C@H]1O
IC50 (Neoplastic cell line [1]): 2.3 µM
IC50 (L1210 [2]): 4 µM
Activity (L1210 [3]): 9%
IC50 (Human betaherpesvirus 5): 3.4 µM

CNc1ncnc2c1c(Br)cn2COC(CO)CO
IC50 (Human alphaherpesvirus 1 [4]): > 100 µM
IC50 [5]: > 100 µM
Activity (L1210 [3]): 100%
IC50 (Human betaherpesvirus 5; Human betaherpesvirus 5): > 100 µM
IC50 [6]: > 100 µM

Nc1nc2c(ncn2COCCO)c(=O)[nH]1 [ACYCLOVIR]
IC50 (Neoplastic cell line [1]): > 100 µM
IC50 (Human alphaherpesvirus 1 [4]): 4 µM
IC50 [5]: > 100 µM
IC90 (Human alphaherpesvirus 1 [7]): 7 µM
IC50 (Human betaherpesvirus 5): 63 µM

Nc1nc2c(ncn2COC(CO)CO)c(=O)[nH]1 [GANCICLOVIR]
Activity (Mus musculus [8]): 7
MDD (Mus musculus [9]): 4.9
IC50 (Human alphaherpesvirus 1 [4]): 4.5 µM
Activity (Mus musculus [10]): 12
Mortality (Mus musculus [11]): 93%
Activity (Mus musculus [12]): 11
MDD (Mus musculus [13]): 4.2
Mortality (Mus musculus [14]): 33%
MDD (Mus musculus [15]): 5.3
Mortality (Mus musculus [16]): 53%
MDD (Mus musculus [17]): 4.9
MDD (Mus musculus [18]): 5.5
Activity (Mus musculus [19]): 12
MDD (Mus musculus [20]): 4.6
MDD (Mus musculus [21]): 5.5
Mortality (Mus musculus [22]): 27%
MDD (Mus musculus [23]): 5.4
MDD (Mus musculus [24]): 5.4
Mortality (Mus musculus [25]): 47%
Activity (Mus musculus [26]): 5
IC50 (Neoplastic cell line [27]): > 100 µM
Activity (Mus musculus [28]): 8
IC50 [29]: > 100 µM
Activity (Mus musculus [30]): 14
Mortality (Mus musculus [31]): 80%
MDD (Mus musculus [32]): 3.8
MDD (Mus musculus [33]): 5.3
Mortality (Mus musculus [34]): 67%
Activity (Mus musculus [35]): 5
Mortality (Mus musculus [36]): 93%
Activity (Mus musculus [37]): 7
Activity (Mus musculus [38]): 4
Mortality (Mus musculus [39]): 80%
Activity (Mus musculus [40]): 14
Mortality (Mus musculus [41]): 47%
IC90 (Human alphaherpesvirus 1 [7]): 1.2 µM
IC50 (Human betaherpesvirus 5): 8.7 µM
Activity (Mus musculus [42]): 10
MDD (Mus musculus [43]): 5.3
Mortality (Mus musculus [44]): 33%
Mortality (Mus musculus [45]): 73%

Reference: ChEMBL document CHEMBL1124846, “Synthesis, antiproliferative, and antiviral activity of certain 4-substituted and 4,5-disubstituted 7-[(1,3-dihydroxy-2-propoxy)methyl]pyrrolo[2,3-d]pyrimidines” (J Med Chem, 1990)
